Test [1] deals with Dengue virus. The test can be described thus: Antiviral activity against Dengue virus infected in african green monkey Vero cells administered before viral challenge after 3 days by viral plaque assay. The format is functional, organism-based. The method in brief: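 Monolayers seeded at 1 × 10^4 cells per well were pretreated for 180 min at 37°C with inhibitor at two noncytotoxic concentrations. They were then inoculated with DENV at moi 1 for 60 min at 37°C. Supernatant harvested 3 days postinfection was titrated by plaque assay. Activity was called at ≥five-fold (0.7 log) titer decrease.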

Test [2] relates to Dengue virus. Description: Antiviral activity against Dengue virus infected in african green monkey Vero cells administered after viral challenge after 3 days by viral plaque assay. The format is functional, organism-based. Summed up:
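Cells were seeded at 1 × 10^4 per well and infected with DENV at moi 1. Protein kinase inhibitors were then added at two noncytotoxic concentrations, set beforehand by MTT assay in Vero cells. After 3 days, infectious yield in the supernatant was titrated by plaque assay. Activity was called at ≥five-fold (0.7 log) titer decrease.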

In test [3] the test system is Dengue virus. The test can be described thus: Inhibition of viral spread in Dengue virus-infected asian tiger mosquito C6/36 cells assessed as accumulation of viral envelope protein within perinuclear region at 2.5 uM after 6 days by immunofluorescence assay relative to control. The format is functional, organism-based. Summed up:
(§1)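 Vero, Huh-7 or C6/36 cells were infected with DENV2 at moi 1 and then treated with 2.5 μM inhibitor or DMSO. Cells were fixed at days 4, 5 and 6 postinfection and stained for envelope protein by immunofluorescence. Envelope localization, including perinuclear accumulation, and infection of surrounding cells were compared with the DMSO control.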

The test system of test [4] is Dengue virus. Description: Inhibition of viral spread in Dengue virus-infected asian tiger mosquito C6/36 cells assessed as accumulation of viral envelope protein within perinuclear region at 2.5 uM after 5 days by immunofluorescence assay relative to control. The format is functional, organism-based. The method in brief: as §1
The next test deals with dengue virus type 3. The test can be described thus: Antiviral activity against Dengue virus 3 H87 infected in african green monkey Vero cells. It counts as functional, organism-based.
The subject of the next test is Modoc virus. The test can be described thus: Antiviral activity against Modoc virus M544 infected in african green monkey Vero cells. It counts as functional, organism-based.
Test [5] concerns Dengue virus. Description: Inhibition of viral spread in Dengue virus-infected african green monkey Vero cells assessed as accumulation of viral envelope protein within perinuclear region at 2.5 uM after 5 days by immunofluorescence assay relative to control. It counts as functional, organism-based. Summed up: as §1
In the next test the test system is Poliovirus 1. Description: Antiviral activity against Poliovirus 1 infected in african green monkey Vero cells. It counts as functional, organism-based.
In test [6] the test system is dengue virus type 2. The test can be described thus: Inhibition of Dengue virus 2 assembly in african green monkey Vero cells assessed as virus-induced membrane structures at 2.5 uM after 4 days postinfection by electron microscopy. It counts as functional, organism-based. The method in brief: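 DENV2-infected Vero cells were treated with 2.5 μM inhibitor, with DMSO-treated infected cells and DMSO-treated mock-infected cells as controls. At 4 days postinfection, cells were fixed in 2.5% glutaraldehyde plus 2.0% paraformaldehyde at 4°C for 24 h. Samples were embedded, sectioned and examined by transmission electron microscopy for virus particles and virus-induced membranes.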

The subject of test [7] is Dengue virus. Description: Inhibition of viral spread in Dengue virus-infected human Huh7 cells assessed as accumulation of viral envelope protein within perinuclear region at 2.5 uM after 6 days by immunofluorescence assay relative to control. The format is functional, organism-based. Conditions: Huh-7. The method in brief:
as §1

For a further test, the system named is dengue virus type 4. The test can be described thus: Antiviral activity against Dengue virus 4 H241 infected in african green monkey Vero cells. It counts as functional, organism-based.
Test [8] deals with Dengue virus. The test can be described thus: Inhibition of viral spread in Dengue virus-infected asian tiger mosquito C6/36 cells assessed as accumulation of viral envelope protein within perinuclear region at 2.5 uM after 4 days by immunofluorescence assay relative to control. The format is functional, organism-based. The method in brief: as §1
The test system of test [9] is Dengue virus. The test can be described thus: Inhibition of viral spread in Dengue virus-infected human Huh7 cells assessed as accumulation of viral envelope protein within perinuclear region at 2.5 uM after 4 days by immunofluorescence assay relative to control. It counts as functional, organism-based. The following applies: Huh-7. Summed up:
as §1

The subject of the next test is dengue virus type 1. Description: Antiviral activity against Dengue virus 1 Hawaii infected in african green monkey Vero cells. The format is functional, organism-based.
For test [10], the system named is Dengue virus. Description: Inhibition of viral spread in Dengue virus-infected african green monkey Vero cells assessed as accumulation of viral envelope protein within perinuclear region at 2.5 uM after 4 days by immunofluorescence assay relative to control. The format is functional, organism-based. The method in brief: as §1
Test [11] relates to Dengue virus. Description: Inhibition of viral spread in Dengue virus-infected human Huh7 cells assessed as accumulation of viral envelope protein within perinuclear region at 2.5 uM after 5 days by immunofluorescence assay relative to control. It counts as functional, organism-based. Conditions: Huh-7. The method in brief:
as §1

A short description of test [12]: Inhibition of PDGFR.
Test [13] relates to dengue virus type 2. Description: Antiviral activity against Dengue virus 2 infected in african green monkey Vero cells. It counts as functional, organism-based. The method in brief:
(§2)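 Vero, Huh-7 or C6/36 cells were infected with DENV2 at moi 1. Inhibitor was then added at noncytotoxic concentrations of 50 nM–5 μM for three days. Virus titer in the culture supernatant was measured by plaque assay.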

Test [14] has as its system Dengue virus. The test can be described thus: Inhibition of viral spread in Dengue virus-infected african green monkey Vero cells assessed as accumulation of viral envelope protein within perinuclear region at 2.5 uM after 6 days by immunofluorescence assay relative to control. It counts as functional, organism-based. Summed up:
as §1

The nature of test [15]: Inhibition of p38 MAPK.
In test [16] the test system is dengue virus type 2. The test can be described thus: Antiviral activity against Dengue virus 2 infected in human Huh7 cells. It counts as functional, organism-based. The following applies: Huh-7. The method in brief:
as §2

The subject of test [17] is dengue virus type 2. The test can be described thus: Antiviral activity against Dengue virus 2 infected in asian tiger mosquito C6/36 cells. It counts as functional, organism-based. Summed up: as §2
For test [18], the system named is dengue virus type 2. Description: Antiviral activity against Dengue virus 2 NGC infected in african green monkey Vero cells after 3 days by immunofluorescence assay. The format is functional, organism-based. Conditions: 72 h. The method in brief:
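DENV2 NGC was adsorbed to Vero monolayers at moi 1 for 60 min at 37°C with 5% CO2, then washed with PBS. Inhibitor was added at 0.02–10 μM final in 0.25% DMSO and incubated for 3 days. Cells were fixed and stained with anti-E mAb, FITC secondary and DAPI. Infected cells were counted in four automated-microscope fields per well and compared with DMSO-treated infected wells. IC50 came from nonlinear regression.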

Calls of active or inactive are those of the source. The calls are words filed in the database; no cut-off is given here.

With `Cn1cc(/C=C2\C(=O)Nc3ccc(S(N)(=O)=O)cc32)c2ccccc21`, the result in the test on Dengue virus [1] and in the test on Dengue virus [2] was Active.
As to `CNc1ncc2c(n1)N(C)C(=O)N(c1cc(NC(=O)c3cc(-n4cnc(C)c4)cc(C(F)(F)F)c3)ccc1C)C2`, the result in the test with Dengue virus [1] and in the test with Dengue virus [2] was Active.
Consider `Brc1c(Br)c(Br)c2[nH]nnc2c1Br`, for which the result in the test on Dengue virus [1] and in the test on Dengue virus [2] was Active.
For `Cc1nc(Nc2ncc(C(=O)Nc3c(C)cccc3Cl)s2)cc(N2CCN(CCO)CC2)n1` [DASATINIB], the result in the test with Dengue virus [3], with Dengue virus [4], with Dengue virus [5], with dengue virus type 2 [6], in the test on Dengue virus [7] and in the test on Dengue virus [8] was Active. For the same molecule, the result in the test with Dengue virus [9], in the test on Dengue virus [10], in the test on Dengue virus [11], with Dengue virus [2] and in the test on Dengue virus [14] was Active. The Activity entry in the test with dengue virus type 3, with Modoc virus, with dengue virus type 4, in the test on dengue virus type 1, with dengue virus type 2 [13] and in the test on dengue virus type 2 [16] was “Dose-dependent effect” each time. Moreover, in the test on dengue virus type 2 [17], the Activity result was “Dose-dependent effect”. The result in the test on Poliovirus 1 was inactive. Moreover, the IC50 – broadly, the point on the concentration scale where inhibition reaches its midpoint – in [12] stood at 28 nM; in test [15], 100 nM.
For the molecule `NC(=O)c1cccc(-c2cc(Nc3ccc(OC(F)(F)F)cc3)ncn2)c1`, the outcome with Dengue virus [1] and in the test on Dengue virus [2] was Active.
As to `O=C(O)c1cc(NCc2cc(O)ccc2O)ccc1O`, in the test on Dengue virus [2], the outcome was Active.
Same read-out and setting: to `O=S(=O)(c1cccc2c(I)cccc12)N1CCCNCC1` belongs “Active”.
For the molecule `COc1c(C)c2c(c(O)c1C/C=C(\C)CCC(=O)O)C(=O)OC2` [MYCOPHENOLIC ACID], in the test with dengue virus type 2 [18], the EC50 – broadly, the midpoint of the concentration-response curve – was 5700 nM.
Regarding `O=C(O)c1cc(N(Cc2ccccc2O)Cc2cc(O)ccc2O)ccc1O`, the outcome with Dengue virus [2] was Active.
For the molecule `Cc1ccc(Nc2nccc(-c3ccccc3)n2)cc1F`, the result with Dengue virus [1] was Active.
For `N#C/C(=C\c1ccc(O)c(O)c1)C(N)=O`, in the test on Dengue virus [2], the outcome was Active.
On the same count and under the same terms, as for `COc1cc2ncnc(Nc3cccc(Br)c3)c2cc1OC`, the entry is “Active”.
For the molecule `Cc1ccc(NC(=O)c2ccc(CN3CCN(C)CC3)cc2)cc1Nc1nccc(-c2cccnc2)n1`, the outcome with Dengue virus [1] was Active.
As to `O=C1Cc2c([nH]c3ccc(Br)cc23)-c2ccccc2N1`, the result in the test with Dengue virus [2] was Active.
Same read-out and setting: to `CCN(CC)CCNC(=O)c1c(C)[nH]c(/C=C2\C(=O)Nc3ccc(Cl)cc32)c1C` belongs “Active”.
For the molecule `COc1cc2ncnc(Nc3ccc(Oc4ccccc4)cc3)c2cc1OC`, the outcome in the test with Dengue virus [1] and with Dengue virus [2] was Active.
In the case of `CN1CCN(CCOc2cc(OC3CCOCC3)c3c(Nc4c(Cl)ccc5c4OCO5)ncnc3c2)CC1`, the result in the test on Dengue virus [3], in the test on Dengue virus [4], in the test on Dengue virus [5], in the test on Dengue virus [7], in the test on Dengue virus [8] and with Dengue virus [9] was Active. Further, the outcome with Dengue virus [10], in the test on Dengue virus [11], in the test on Dengue virus [2] and in the test with Dengue virus [14] was Active. Besides, the Activity result in the test on dengue virus type 2 [13], in the test on dengue virus type 2 [16] and in the test on dengue virus type 2 [17] was “Dose-dependent effect” throughout.
As for `CC(C)(C)c1nc2c3ccc(F)cc3c3c(=O)[nH]ccc3c2[nH]1`, the result in the test with Dengue virus [1] was Active.

The record behind these values is ChEMBL document CHEMBL1156446, “c-Src protein kinase inhibitors block assembly and maturation of dengue virus” (Proc Natl Acad Sci U S A, 2007).
